According to ChEMBL document CHEMBL2380296, “Structure-based design and optimization of 2-aminothiazole-4-carboxamide as a new class of CHK1 inhibitors” (Bioorg Med Chem Lett, 2013):

Key:
[1] = biological target: Alpha-2A adrenergic receptor (Homo sapiens) (UniProt P08913); test: Inhibition of adrenergic alpha-2A receptor (unknown origin) at 1 ug/mL relative to control
[2] = biological target: Inhibitor of nuclear factor kappa-B kinase subunit beta (Homo sapiens, UniProt O14920); test: Inhibition of human IKKB
[3] = biological target: RAC-alpha serine/threonine-protein kinase (Homo sapiens, UniProt P31749); test: Inhibition of human AKT1
[4] = Plasma concentration in rat at 10 mg/kg, po measured at 6 hrs; format: ADME, organism-based; design: dose 10 mg/kg, route oral
[5] = biological target: Adenosine receptor A1 (Homo sapiens) (UniProt P30542); test: Inhibition of adenosine A1 receptor (unknown origin) at 2 ug/mL relative to control
[6] = biological target: Muscarinic acetylcholine receptor M2 (Homo sapiens) (UniProt P08172); test: Inhibition of muscarinic M2 receptor (unknown origin) at 2 ug/mL relative to control
[7] = biological target: Histamine H1 receptor (Homo sapiens) (UniProt P35367); test: Inhibition of histamine H1 receptor (unknown origin) at 1 ug/mL relative to control
[8] = biological target: Muscarinic acetylcholine receptor M3 (Homo sapiens) (UniProt P20309); test: Inhibition of muscarinic M3 receptor (unknown origin) at 2 ug/mL relative to control
Muscarinic acetylcholine receptor M3 (Homo sapiens), sequence (P20309 whole entry, looked up): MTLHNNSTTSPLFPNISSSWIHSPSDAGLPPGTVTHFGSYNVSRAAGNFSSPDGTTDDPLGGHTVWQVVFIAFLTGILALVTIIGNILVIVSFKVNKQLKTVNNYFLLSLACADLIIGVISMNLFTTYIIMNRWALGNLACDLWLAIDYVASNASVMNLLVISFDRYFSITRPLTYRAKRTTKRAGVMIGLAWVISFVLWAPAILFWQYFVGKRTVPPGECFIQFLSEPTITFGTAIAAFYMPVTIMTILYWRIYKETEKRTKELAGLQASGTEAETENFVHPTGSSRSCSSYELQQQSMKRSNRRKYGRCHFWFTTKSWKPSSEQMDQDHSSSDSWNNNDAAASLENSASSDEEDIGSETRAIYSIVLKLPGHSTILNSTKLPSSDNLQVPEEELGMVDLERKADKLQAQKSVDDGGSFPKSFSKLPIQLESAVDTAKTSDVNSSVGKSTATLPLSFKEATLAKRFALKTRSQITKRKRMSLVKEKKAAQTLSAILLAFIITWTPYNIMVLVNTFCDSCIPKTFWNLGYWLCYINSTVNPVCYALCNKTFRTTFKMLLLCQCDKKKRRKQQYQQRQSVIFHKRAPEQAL

[9] = biological target: Alpha-1B adrenergic receptor (Homo sapiens) (UniProt P35368); test: Inhibition of adrenergic alpha-1B receptor (unknown origin) at 1 ug/mL relative to control
[10] = biological target: Rho-associated protein kinase 2 (Homo sapiens, UniProt O75116); test: Inhibition of human ROCK2
[11] = Plasma concentration in rat at 10 mg/kg, po measured at 24 hrs; format: ADME, organism-based; design: dose 10 mg/kg, route oral
[12] = biological target: Vasopressin V2 receptor (Homo sapiens) (UniProt P30518); test: Inhibition of vasopressin V2 receptor (unknown origin) at 2 ug/mL relative to control
[13] = biological target: Adenosine receptor A2a (Homo sapiens) (UniProt P29274); test: Inhibition of adenosine A2A receptor (unknown origin) at 2 ug/mL relative to control
[14] = biological target: Hepatocyte growth factor receptor (Homo sapiens, UniProt P08581); test: Inhibition of human MET
[15] = biological target: Vasopressin V1b receptor (Homo sapiens) (UniProt P47901); test: Inhibition of vasopressin V1b receptor (unknown origin) at 2 ug/mL relative to control
Vasopressin V1b receptor (Homo sapiens), sequence (P47901 whole entry): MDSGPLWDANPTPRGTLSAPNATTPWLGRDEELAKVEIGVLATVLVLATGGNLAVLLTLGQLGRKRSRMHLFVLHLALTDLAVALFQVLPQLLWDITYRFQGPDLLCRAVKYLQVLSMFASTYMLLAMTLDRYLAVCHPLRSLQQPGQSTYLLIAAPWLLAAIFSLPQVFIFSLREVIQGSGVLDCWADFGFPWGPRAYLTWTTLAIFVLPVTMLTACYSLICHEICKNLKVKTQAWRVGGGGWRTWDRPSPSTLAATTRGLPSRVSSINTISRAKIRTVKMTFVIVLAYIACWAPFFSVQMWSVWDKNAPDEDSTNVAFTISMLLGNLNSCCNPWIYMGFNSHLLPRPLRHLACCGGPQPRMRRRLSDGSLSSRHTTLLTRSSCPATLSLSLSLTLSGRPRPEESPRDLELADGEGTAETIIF

[16] = biological target: Cytochrome P450 3A4 (Homo sapiens, UniProt P08684); test: Time-dependent inhibition of CYP3A4 in human liver microsomes using 6beta-hydroxylase as substrate incubated for 30 mins prior to substrate addition measured after 30 mins by LC-MS/MS analysis; format: ADME, Microsome
[17] = biological target: Cyclin-dependent kinase 2 (Homo sapiens, UniProt P24941); test: Inhibition of human CDK2
Procedure, shortened: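 Biochemical kinase inhibition assay. Reported values are averages of duplicate or triplicate determinations, with a standard deviation of 10%.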

[18] = biological target: Serine/threonine-protein kinase PLK3 (Homo sapiens, UniProt Q9H4B4); test: Inhibition of human PLK3
[19] = biological target: T1, hERG (KCNH2) (Homo sapiens, UniProt Q12809); test: Inhibition of human ERG at 1 uM after 5 mins by voltage clamp assay relative to control
T1 sequence (Q12809 whole entry): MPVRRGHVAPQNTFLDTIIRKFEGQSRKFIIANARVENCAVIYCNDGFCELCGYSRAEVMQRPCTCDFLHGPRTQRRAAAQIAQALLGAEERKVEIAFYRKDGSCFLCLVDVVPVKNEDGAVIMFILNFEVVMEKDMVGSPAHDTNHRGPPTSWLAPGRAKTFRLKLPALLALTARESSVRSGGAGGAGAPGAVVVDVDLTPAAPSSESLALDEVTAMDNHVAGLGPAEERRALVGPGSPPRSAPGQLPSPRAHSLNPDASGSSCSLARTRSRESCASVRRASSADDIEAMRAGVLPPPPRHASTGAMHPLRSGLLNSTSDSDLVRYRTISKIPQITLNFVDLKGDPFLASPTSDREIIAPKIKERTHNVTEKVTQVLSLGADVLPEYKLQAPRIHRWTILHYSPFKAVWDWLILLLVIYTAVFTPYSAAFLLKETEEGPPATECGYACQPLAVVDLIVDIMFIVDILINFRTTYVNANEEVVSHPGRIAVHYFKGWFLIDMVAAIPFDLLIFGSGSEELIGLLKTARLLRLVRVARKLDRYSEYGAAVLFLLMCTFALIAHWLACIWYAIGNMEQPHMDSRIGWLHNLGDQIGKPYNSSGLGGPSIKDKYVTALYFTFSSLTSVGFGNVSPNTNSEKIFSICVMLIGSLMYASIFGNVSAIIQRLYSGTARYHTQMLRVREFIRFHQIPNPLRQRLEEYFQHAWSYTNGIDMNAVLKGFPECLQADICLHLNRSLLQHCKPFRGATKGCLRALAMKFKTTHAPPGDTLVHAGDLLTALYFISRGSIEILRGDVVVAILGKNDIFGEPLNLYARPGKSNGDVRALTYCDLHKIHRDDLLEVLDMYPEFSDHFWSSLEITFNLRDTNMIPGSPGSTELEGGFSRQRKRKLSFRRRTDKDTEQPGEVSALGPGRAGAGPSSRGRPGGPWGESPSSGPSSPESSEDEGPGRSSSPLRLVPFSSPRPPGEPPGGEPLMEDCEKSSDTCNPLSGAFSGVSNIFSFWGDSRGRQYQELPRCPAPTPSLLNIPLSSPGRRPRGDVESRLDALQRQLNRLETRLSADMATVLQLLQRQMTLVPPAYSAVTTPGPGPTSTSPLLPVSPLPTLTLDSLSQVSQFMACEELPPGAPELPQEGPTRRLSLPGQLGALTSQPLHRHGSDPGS

[20] = Plasma concentration in rat at 10 mg/kg, po measured at 2 hrs; format: ADME, organism-based; design: dose 10 mg/kg, route oral
[21] = biological target: D(2) dopamine receptor (Homo sapiens) (UniProt P14416); test: Inhibition of dopamine D2 receptor (unknown origin) at 2 ug/mL relative to control
D(2) dopamine receptor (Homo sapiens), sequence (P14416 whole entry): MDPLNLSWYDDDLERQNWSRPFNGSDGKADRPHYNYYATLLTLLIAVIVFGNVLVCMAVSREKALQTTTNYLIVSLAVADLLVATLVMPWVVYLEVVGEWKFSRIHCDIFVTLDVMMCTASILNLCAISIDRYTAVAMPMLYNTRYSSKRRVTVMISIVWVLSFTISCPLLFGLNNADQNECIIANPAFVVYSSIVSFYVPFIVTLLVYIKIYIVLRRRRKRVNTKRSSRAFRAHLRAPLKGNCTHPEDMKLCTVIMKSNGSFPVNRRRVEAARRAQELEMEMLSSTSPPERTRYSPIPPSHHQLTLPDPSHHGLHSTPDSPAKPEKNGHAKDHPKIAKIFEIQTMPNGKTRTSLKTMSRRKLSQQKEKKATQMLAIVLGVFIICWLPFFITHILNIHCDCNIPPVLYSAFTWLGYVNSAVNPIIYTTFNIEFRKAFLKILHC

[22] = biological target: Serine/threonine-protein kinase 3 (Homo sapiens, UniProt Q13188); test: Inhibition of human MST2
Serine/threonine-protein kinase 3, sequence (Q13188 whole entry): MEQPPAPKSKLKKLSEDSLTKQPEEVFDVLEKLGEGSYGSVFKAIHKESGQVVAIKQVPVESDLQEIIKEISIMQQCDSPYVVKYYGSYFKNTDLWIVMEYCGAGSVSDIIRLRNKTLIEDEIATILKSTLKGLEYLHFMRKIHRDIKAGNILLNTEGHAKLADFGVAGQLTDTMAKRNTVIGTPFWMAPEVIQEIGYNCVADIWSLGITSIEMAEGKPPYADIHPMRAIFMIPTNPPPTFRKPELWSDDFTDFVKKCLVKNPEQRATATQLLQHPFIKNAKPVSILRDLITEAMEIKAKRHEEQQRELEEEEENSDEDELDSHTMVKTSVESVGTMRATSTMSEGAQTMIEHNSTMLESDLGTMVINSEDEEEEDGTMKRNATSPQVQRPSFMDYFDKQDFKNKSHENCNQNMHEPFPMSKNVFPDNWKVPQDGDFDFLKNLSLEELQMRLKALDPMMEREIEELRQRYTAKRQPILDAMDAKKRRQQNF

[23] = biological target: Serine/threonine-protein kinase Nek2 (Homo sapiens, UniProt P51955); test: Inhibition of human NEK2
[24] = biological target: Alpha-2C adrenergic receptor (Homo sapiens) (UniProt P18825); test: Inhibition of adrenergic alpha-2C receptor (unknown origin) at 1 ug/mL relative to control
[25] = biological target: Muscarinic acetylcholine receptor M5 (Homo sapiens) (UniProt P08912); test: Inhibition of muscarinic M5 receptor (unknown origin) at 2 ug/mL relative to control
[26] = biological target: Protein kinase C alpha type (Homo sapiens, UniProt P17252); test: Inhibition of human PKCA
[27] = biological target: T1, hERG (KCNH2); test: Inhibition of human ERG expressed in mouse L929 cells at 1 uM by IonWorks assay relative to control; format: cell-based; conditions: mouse L929 cells expressing human ERG
[28] = biological target: Alpha-1A adrenergic receptor (Homo sapiens) (UniProt P35348); test: Inhibition of adrenergic alpha-1A receptor (unknown origin) at 1 ug/mL relative to control
Alpha-1A adrenergic receptor (Homo sapiens), sequence (P35348 whole entry): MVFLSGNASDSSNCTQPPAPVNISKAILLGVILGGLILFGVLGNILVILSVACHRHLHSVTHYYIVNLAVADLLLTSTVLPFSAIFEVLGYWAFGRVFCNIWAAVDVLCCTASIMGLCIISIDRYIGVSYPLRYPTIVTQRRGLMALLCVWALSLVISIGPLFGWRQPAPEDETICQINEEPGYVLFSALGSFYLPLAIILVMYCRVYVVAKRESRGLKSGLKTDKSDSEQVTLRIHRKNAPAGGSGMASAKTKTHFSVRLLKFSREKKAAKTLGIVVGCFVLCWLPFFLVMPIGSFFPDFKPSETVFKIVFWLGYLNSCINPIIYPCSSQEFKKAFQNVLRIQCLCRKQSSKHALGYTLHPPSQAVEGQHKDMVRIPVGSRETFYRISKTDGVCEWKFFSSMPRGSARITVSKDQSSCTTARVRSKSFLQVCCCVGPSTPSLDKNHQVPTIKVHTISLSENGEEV

[29] = biological target: T1, hERG (KCNH2); test: Inhibition of human ERG transfected in CHO cells at 5 ug/mL by rubidium efflux assay relative to control; format: cell-based; conditions: CHO cells transfected with human ERG
[30] = biological target: Interleukin-1 receptor-associated kinase 4 (Homo sapiens, UniProt Q9NWZ3); test: Inhibition of human IRAK4
[31] = biological target: Cytochrome P450 2D6 (Homo sapiens, UniProt P10635); test: Time-dependent inhibition of CYP2D6 in human liver microsomes using dextromethorphan as substrate incubated for 30 mins prior to substrate addition measured after 30 mins by LC-MS/MS analysis; format: ADME, Microsome
[32] = AUC in rat at 10 mg/kg, po; format: ADME, organism-based; design: dose 10 mg/kg, route oral; conditions: plasma
[33] = biological target: Casein kinase I isoform delta (Homo sapiens, UniProt P48730); test: Inhibition of human CSNK1D
[34] = biological target: Muscarinic acetylcholine receptor M4 (Homo sapiens) (UniProt P08173); test: Inhibition of muscarinic M4 receptor (unknown origin) at 2 ug/mL relative to control
[35] = biological target: Mitogen-activated protein kinase 1 (Homo sapiens, UniProt P28482); test: Inhibition of human ERK2
[36] = biological target: Cannabinoid receptor 2 (Homo sapiens) (UniProt P34972); test: Inhibition of CB2 receptor (unknown origin) at 20 ug/mL relative to control
Cannabinoid receptor 2 (Homo sapiens), sequence (P34972 whole entry): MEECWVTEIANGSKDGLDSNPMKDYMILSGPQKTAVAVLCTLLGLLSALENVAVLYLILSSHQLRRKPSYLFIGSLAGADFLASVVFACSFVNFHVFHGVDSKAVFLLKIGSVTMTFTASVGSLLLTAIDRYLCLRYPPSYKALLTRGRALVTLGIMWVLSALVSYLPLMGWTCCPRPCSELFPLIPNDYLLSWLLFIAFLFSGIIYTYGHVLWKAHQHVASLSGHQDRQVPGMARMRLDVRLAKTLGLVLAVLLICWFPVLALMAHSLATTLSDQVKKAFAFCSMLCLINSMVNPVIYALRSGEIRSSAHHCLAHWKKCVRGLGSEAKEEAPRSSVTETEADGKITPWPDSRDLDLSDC

[37] = biological target: Tyrosine-protein kinase Lck (Homo sapiens, UniProt P06239); test: Inhibition of human LCK
[38] = biological target: Tyrosine-protein kinase JAK2 (Homo sapiens, UniProt O60674); test: Inhibition of human JAK2
[39] = biological target: Oxytocin receptor (Homo sapiens) (UniProt P30559); test: Inhibition of oxytocin receptor (unknown origin) at 2 ug/mL relative to control
[40] = biological target: Muscarinic acetylcholine receptor M1 (Homo sapiens) (UniProt P11229); test: Inhibition of muscarinic M1 receptor (unknown origin) at 2 ug/mL relative to control
Muscarinic acetylcholine receptor M1 (Homo sapiens), sequence (P11229 whole entry): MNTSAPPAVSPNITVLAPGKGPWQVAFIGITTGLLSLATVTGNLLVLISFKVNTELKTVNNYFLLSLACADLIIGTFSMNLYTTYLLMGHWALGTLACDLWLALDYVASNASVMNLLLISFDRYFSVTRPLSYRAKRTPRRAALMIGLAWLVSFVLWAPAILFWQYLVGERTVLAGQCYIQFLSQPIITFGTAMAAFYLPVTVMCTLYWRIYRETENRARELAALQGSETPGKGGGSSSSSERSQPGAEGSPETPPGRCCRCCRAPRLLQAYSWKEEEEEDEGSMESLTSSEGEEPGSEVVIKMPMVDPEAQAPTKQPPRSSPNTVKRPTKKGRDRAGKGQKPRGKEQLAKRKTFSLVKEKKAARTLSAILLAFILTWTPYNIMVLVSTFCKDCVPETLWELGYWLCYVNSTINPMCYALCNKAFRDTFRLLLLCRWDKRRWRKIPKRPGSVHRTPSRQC

[41] = biological target: T1, hERG (KCNH2); test: Inhibition of human ERG transfected in CHO cells at 1.5 ug/mL by rubidium efflux assay relative to control; format: cell-based; conditions: CHO cells transfected with human ERG
[42] = biological target: 5-hydroxytryptamine receptor 1A (Homo sapiens) (UniProt P08908); test: Inhibition of 5HT-1A receptor (unknown origin) at 2 ug/mL relative to control
5-hydroxytryptamine receptor 1A (Homo sapiens), sequence (P08908 whole entry): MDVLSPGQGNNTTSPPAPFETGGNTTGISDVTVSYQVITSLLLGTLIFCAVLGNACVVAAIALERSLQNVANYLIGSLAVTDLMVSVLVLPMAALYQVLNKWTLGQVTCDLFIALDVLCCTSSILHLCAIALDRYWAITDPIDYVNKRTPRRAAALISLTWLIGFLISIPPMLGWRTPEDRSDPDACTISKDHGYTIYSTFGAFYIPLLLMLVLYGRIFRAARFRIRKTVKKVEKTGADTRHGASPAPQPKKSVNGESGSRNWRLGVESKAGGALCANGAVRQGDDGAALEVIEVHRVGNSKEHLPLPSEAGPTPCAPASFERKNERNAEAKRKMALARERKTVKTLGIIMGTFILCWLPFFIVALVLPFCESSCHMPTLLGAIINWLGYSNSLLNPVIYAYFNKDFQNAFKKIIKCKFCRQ

[43] = Cmax in rat at 10 mg/kg, po; format: ADME, organism-based; design: dose 10 mg/kg, route oral; conditions: in vivo
[44] = biological target: Vasopressin V1a receptor (Homo sapiens) (UniProt P37288); test: Inhibition of vasopressin V1a receptor (unknown origin) at 2 ug/mL relative to control

inhibition [1]: 16.1% | IC50 [2]: > 30 µM | IC50 [3]: 4.8 µM | concentration at 6 h [4]: 252 ng/mL | inhibition [5]: -3.2% | inhibition [6]: 3.5% | inhibition [7]: 21% | inhibition [8]: 10.1% | inhibition [9]: 21.8% | IC50 [10]: 6.8 µM | concentration at 24 h [11]: 6.29 ng/mL | inhibition [12]: 20.4% | inhibition [13]: -5.8% | IC50 [14]: > 30 µM | inhibition [15]: 6.1% | IC50 [16]: > 30 µM | IC50 [17]: > 30 µM | IC50 [18]: > 30 µM | concentration at 2 h [20]: 150 ng/mL | inhibition [21]: 16.9% | IC50 [22]: 2100 nM | IC50 [23]: 9.5 µM | inhibition [24]: 13.8% | inhibition [25]: 14.4% | IC50 [26]: > 30 µM | inhibition [28]: 23.7% | IC50 [30]: 1100 nM | IC50 [31]: > 30 µM | AUC [32]: 7.2 µM·h | IC50 [33]: > 30 µM | inhibition [34]: 14.1% | IC50 [35]: 20 µM | inhibition [36]: 25.1% | IC50 [37]: > 30 µM | IC50 [38]: 21 µM | inhibition [39]: 25.7% | inhibition [40]: 43.8% | inhibition [42]: 12.8% | Cmax [43]: 600 nM | inhibition [44]: 10.9%
SMILES: COc1ccc2c(c1)C(=O)N(c1nc(C(=O)Nc3cnccc3N3CCNCC3)cs1)C2
inhibition at 5 min, 1 µM [19]: 82% | inhibition at 1 µM [27]: 4% | inhibition at 5 ug/mL [29]: 65% | inhibition at 1.5 ug/mL [41]: 24%
